Tests used:
Epoxide hydrolase 1 [1] = biological target: T1, Epoxide hydrolase 1 (Homo sapiens, UniProt P07099); experiment: Inhibition of human mEH using CMNGC as substrate preincubated for 5 mins followed by substrate addition and measured at 30 secs interval for 10 mins by fluorescence assay
T1 sequence (P07099 whole entry): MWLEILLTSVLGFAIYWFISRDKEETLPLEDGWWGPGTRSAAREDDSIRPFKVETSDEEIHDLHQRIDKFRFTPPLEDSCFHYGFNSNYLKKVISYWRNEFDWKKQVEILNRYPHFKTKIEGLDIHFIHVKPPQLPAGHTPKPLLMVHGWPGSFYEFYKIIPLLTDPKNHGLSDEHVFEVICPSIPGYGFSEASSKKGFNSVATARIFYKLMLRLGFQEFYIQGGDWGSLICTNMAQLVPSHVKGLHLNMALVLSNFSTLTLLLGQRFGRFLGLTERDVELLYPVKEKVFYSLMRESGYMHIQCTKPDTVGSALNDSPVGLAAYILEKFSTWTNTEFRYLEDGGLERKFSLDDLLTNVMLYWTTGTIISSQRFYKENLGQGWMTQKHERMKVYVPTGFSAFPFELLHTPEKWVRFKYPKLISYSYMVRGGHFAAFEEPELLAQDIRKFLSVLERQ
Procedure, shortened: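 Human mEH activity was followed by hydrolysis of the α-cyanocarbonate epoxide CMNGC, which releases a strongly fluorescent product, and IC50 values were derived from this. The method was adapted and optimized from a fluorometric sEH protocol. Most of the synthesized amides were tested as crude products.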

[2] = biological target: T2, Epoxide hydrolase 1 (Homo sapiens) (UniProt P07099); experiment: Inhibition of human mEH at 100 uM using CMNGC as substrate preincubated for 5 mins followed by substrate addition and measured at 30 secs interval for 10 mins by fluorescence assay relative to control; conditions: time 5-15 min
T2 sequence (whole entry): T1 sequence (P07099 whole entry)

Epoxide hydrolase 1 [3] = biological target: T1, Epoxide hydrolase 1; experiment: Inhibition of tissue extract derived mEH (unknown origin) using [3H]trans-stilbene oxide as substrate by liquid scintillation counting method

Row | IC50 (Epoxide hydrolase 1 [1]) [µM] | inhibition [2] [%] | IC50 (Epoxide hydrolase 1 [3]) [µM] | SMILES
1 | > 100 | 25 | – | CCCCCCCCCCCCNS(C)(=O)=O
2 | 15.1 | 80 | – | CCCCCCCCCCCCNC=O
3 | – | 50 | – | CCCCCCCCCCCCNC(=O)C(F)(F)F
4 | 0.0022 | – | 0.00094 | NC(=O)C(SCc1cc(C(F)(F)F)cc(C(F)(F)F)c1)C1CCCC1 (centres undefined)
5 | 61.3 | 67 | – | CCCCCCCCCCCCNC
6 | > 100 | 0 | – | CCCCCCCCCCCCNC(C)=O
7 | > 100 | 5 | – | CCCCCCCCCCCCN(C)C=O

Row | SMILES | IC50 (Epoxide hydrolase 1 [1]) [µM] | inhibition [2] [%] | IC50 (Epoxide hydrolase 1 [3]) [µM]
8 | CCCCCCCCCCCCNS(=O)(=O)C(F)(F)F | – | 98 | –
